According to ChEMBL document CHEMBL4411337, “2-Aminothiazole Derivatives as Selective Allosteric Modulators of the Protein Kinase CK2. 1. Identification of an Allosteric Binding Site” (J Med Chem, 2019):

Assays:
[1] = molecular target: 5'-AMP-activated protein kinase catalytic subunit alpha-1 (Homo sapiens) (UniProt Q13131); assay: Inhibition of AMPKalpha1 (unknown origin) assessed as residual activity at 50 uM relative to control
Method in brief: (§1)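 Selectivity profiling against a panel of 44 human kinases. For each kinase, ATP was set to that kinase's Km. Values are residual activity in duplicate assays.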

[2] = molecular target: Cyclin-dependent kinase 7/ cyclin H (Homo sapiens) (UniProt P51946+P50613); assay: Inhibition of CDK7/cyclin H (unknown origin) assessed as residual activity at 50 uM relative to control; type: protein-complex assay; method in brief: as §1
[3] = molecular target: Protein kinase C alpha type (Homo sapiens) (UniProt P17252); assay: Inhibition of PKCalpha (unknown origin) assessed as residual activity at 50 uM relative to control
Method in brief: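 Profiling panel of 44 human kinases. ATP set to each kinase's Km. Run in duplicate; duplicates within 15–17% of each other.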

Homo sapiens = species on record: Homo sapiens; assay: Inhibition of PKA (unknown origin) assessed as residual activity at 50 uM relative to control; method in brief: as §1
[4] = molecular target: Fibroblast growth factor receptor 1 (Homo sapiens) (UniProt P11362); assay: Inhibition of FGFR1 (unknown origin) assessed as residual activity at 50 uM relative to control; method in brief: as §1
Chain of Fibroblast growth factor receptor 1 (Homo sapiens) (P11362 22-822 limits assumed): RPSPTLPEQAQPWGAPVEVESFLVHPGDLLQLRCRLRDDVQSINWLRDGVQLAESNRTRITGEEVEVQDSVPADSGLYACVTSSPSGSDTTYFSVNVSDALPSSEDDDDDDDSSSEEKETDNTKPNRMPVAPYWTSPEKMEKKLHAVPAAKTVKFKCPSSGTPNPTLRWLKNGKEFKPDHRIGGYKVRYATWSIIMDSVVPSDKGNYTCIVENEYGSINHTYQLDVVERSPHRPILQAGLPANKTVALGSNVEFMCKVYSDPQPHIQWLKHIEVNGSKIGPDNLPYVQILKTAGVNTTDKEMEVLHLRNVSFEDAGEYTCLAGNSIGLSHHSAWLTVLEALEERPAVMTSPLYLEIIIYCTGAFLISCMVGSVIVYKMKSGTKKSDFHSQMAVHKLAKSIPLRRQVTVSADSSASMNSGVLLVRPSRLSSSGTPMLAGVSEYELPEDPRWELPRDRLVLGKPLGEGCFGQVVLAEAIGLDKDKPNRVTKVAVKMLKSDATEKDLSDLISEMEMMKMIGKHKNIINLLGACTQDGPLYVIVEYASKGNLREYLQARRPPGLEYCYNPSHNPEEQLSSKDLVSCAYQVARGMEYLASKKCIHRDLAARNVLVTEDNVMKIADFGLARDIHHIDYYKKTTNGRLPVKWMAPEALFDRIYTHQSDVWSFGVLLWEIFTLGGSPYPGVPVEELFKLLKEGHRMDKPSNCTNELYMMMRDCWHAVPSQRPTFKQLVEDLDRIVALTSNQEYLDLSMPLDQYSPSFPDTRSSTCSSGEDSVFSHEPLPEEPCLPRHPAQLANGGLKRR

[5] = molecular target: Dual specificity tyrosine-phosphorylation-regulated kinase 2 (Homo sapiens) (UniProt Q92630); assay: Inhibition of DYRK2 (unknown origin) assessed as residual activity at 50 uM relative to control; method in brief: as §1
Chain of Dual specificity tyrosine-phosphorylation-regulated kinase 2 (Homo sapiens) (Q92630 whole entry): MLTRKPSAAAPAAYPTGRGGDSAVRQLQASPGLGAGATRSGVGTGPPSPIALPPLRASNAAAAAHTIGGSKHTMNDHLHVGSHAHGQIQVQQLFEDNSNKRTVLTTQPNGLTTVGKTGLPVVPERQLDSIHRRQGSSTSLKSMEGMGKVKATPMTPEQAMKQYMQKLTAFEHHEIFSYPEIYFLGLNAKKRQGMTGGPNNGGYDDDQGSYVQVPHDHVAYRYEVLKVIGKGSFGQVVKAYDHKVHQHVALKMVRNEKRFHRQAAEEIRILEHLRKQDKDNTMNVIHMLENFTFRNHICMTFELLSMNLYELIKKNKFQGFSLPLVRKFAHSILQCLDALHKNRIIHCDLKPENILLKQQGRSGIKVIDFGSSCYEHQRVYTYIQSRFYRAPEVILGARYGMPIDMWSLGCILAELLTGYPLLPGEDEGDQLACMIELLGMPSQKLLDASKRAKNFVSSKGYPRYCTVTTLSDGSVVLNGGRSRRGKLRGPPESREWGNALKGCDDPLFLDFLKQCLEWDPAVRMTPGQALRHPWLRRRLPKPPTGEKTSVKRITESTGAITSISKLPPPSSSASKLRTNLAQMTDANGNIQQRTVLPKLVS

[6] = molecular target: Tyrosine-protein kinase ABL1 (Homo sapiens) (UniProt P00519); assay: Inhibition of ABL (unknown origin) assessed as residual activity at 50 uM relative to control; method in brief: as §1
Chain of Tyrosine-protein kinase ABL1 (Homo sapiens) (P00519 whole entry): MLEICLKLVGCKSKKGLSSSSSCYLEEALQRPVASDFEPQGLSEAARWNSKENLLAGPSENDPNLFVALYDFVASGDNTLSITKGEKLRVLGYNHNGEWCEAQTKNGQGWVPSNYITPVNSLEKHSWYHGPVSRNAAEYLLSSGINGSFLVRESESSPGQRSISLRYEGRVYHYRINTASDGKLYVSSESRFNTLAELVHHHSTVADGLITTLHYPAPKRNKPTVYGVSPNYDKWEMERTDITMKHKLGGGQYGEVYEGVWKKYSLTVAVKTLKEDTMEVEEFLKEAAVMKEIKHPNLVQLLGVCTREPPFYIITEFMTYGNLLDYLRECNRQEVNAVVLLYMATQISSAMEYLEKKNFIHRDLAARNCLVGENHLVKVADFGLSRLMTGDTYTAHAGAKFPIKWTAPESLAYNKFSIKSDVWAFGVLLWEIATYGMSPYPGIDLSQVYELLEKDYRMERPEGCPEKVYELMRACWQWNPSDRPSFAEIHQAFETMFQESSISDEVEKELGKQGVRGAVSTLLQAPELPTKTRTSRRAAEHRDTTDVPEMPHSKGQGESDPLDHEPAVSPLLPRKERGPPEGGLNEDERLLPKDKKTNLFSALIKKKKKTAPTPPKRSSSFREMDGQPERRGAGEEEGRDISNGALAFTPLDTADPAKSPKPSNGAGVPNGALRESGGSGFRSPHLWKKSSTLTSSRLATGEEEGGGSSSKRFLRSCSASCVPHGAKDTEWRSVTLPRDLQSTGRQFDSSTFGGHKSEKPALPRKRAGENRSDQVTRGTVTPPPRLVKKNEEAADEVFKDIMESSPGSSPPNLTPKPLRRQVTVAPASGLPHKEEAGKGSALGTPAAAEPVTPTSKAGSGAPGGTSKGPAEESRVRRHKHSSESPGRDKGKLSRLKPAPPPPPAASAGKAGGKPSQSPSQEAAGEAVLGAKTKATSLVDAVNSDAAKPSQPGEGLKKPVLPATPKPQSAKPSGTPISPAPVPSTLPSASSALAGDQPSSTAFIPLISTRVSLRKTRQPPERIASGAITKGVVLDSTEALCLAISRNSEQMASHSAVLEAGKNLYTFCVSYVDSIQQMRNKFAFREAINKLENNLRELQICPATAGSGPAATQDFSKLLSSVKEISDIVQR

[7] = molecular target: Inhibitor of nuclear factor kappa-B kinase subunit alpha (Homo sapiens) (UniProt O15111); assay: Inhibition of IKKalpha (unknown origin) assessed as residual activity at 50 uM relative to control; method in brief: as §1
[8] = molecular target: Glycogen synthase kinase-3 beta (Homo sapiens) (UniProt P49841); assay: Inhibition of GSK3beta (unknown origin) assessed as residual activity at 50 uM relative to control; method in brief: as §1
Chain of Glycogen synthase kinase-3 beta (Homo sapiens) (P49841 whole entry, looked up): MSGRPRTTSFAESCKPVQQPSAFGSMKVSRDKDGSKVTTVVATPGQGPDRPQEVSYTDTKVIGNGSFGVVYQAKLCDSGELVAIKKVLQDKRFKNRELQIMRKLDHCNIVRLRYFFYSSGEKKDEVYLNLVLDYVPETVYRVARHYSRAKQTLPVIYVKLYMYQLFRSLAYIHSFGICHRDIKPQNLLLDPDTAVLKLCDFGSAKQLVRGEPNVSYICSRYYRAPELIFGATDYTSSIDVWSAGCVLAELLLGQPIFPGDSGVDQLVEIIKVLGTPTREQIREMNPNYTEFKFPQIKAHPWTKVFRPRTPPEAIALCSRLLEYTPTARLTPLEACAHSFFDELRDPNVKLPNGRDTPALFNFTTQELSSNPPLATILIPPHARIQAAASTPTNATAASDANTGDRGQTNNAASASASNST

[9] = molecular target: Dual specificity mitogen-activated protein kinase kinase 1 (Homo sapiens) (UniProt Q02750); assay: Inhibition of MEK1 (unknown origin) assessed as residual activity at 50 uM relative to control; method in brief: as §1
Chain of Dual specificity mitogen-activated protein kinase kinase 1 (Homo sapiens) (Q02750 whole entry): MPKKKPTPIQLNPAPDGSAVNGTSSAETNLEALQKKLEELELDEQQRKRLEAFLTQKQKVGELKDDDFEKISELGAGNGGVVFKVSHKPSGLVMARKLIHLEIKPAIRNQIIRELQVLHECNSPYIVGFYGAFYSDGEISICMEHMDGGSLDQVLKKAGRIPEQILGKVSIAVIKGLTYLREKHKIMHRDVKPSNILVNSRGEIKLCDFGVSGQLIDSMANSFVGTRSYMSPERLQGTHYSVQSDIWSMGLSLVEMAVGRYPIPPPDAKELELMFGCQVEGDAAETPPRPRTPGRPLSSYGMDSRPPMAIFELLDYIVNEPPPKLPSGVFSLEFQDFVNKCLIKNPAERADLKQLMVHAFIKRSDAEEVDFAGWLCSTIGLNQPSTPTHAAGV

[10] = molecular target: Tyrosine-protein kinase Fyn (Homo sapiens) (UniProt P06241); assay: Inhibition of FYN (unknown origin) assessed as residual activity at 50 uM relative to control; method in brief: as §1
[11] = molecular target: Homeodomain-interacting protein kinase 2 (Homo sapiens) (UniProt Q9H2X6); assay: Inhibition of HIPK2 (unknown origin) assessed as residual activity at 50 uM relative to control; method in brief: as §1
Chain of Homeodomain-interacting protein kinase 2 (Homo sapiens) (Q9H2X6 whole entry, looked up): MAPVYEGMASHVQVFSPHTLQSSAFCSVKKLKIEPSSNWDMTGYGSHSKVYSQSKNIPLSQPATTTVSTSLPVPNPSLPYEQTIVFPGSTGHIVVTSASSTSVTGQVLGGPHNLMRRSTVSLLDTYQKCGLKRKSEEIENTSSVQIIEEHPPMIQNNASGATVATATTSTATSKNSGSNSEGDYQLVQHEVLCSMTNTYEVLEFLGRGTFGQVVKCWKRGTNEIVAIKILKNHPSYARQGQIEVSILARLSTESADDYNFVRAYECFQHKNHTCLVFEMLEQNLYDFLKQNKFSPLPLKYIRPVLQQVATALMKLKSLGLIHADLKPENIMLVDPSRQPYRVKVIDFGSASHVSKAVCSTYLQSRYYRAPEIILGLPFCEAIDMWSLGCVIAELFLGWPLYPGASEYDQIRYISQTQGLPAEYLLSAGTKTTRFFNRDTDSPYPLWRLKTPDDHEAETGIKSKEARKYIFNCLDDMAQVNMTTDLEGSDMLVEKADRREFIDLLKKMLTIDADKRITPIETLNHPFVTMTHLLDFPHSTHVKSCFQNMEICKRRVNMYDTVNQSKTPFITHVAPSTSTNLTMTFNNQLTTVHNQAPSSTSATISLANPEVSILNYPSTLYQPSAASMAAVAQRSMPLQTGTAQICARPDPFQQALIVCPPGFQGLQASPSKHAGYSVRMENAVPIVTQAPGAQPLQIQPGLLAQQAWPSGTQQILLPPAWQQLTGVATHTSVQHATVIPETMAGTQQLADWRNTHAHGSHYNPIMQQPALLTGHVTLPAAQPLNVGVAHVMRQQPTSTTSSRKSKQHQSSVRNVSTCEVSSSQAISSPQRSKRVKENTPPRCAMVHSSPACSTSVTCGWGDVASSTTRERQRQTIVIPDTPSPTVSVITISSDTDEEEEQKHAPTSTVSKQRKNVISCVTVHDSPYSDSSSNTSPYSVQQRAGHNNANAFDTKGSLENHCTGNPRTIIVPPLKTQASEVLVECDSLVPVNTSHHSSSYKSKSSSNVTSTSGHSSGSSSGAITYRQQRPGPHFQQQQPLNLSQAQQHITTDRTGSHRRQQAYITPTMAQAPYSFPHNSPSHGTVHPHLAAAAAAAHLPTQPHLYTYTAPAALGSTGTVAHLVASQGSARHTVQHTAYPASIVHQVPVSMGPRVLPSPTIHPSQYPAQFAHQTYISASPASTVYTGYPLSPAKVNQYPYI

[12] = molecular target: Serine/threonine-protein kinase pim-1 (Homo sapiens) (UniProt P11309); assay: Inhibition of PIM1 (unknown origin) assessed as residual activity at 50 uM relative to control; method in brief: as §1
Chain of Serine/threonine-protein kinase pim-1 (Homo sapiens) (P11309 whole entry, looked up): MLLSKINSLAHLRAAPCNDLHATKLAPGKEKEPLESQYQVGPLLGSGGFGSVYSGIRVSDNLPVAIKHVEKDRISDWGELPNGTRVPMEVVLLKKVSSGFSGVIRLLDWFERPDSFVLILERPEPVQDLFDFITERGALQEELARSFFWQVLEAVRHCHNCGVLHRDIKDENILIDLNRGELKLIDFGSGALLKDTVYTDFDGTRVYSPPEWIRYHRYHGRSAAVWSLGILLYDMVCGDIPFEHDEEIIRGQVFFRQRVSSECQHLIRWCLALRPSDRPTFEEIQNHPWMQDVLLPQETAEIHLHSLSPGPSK

[13] = molecular target: Hepatocyte growth factor receptor (Homo sapiens) (UniProt P08581); assay: Inhibition of MET (unknown origin) assessed as residual activity at 50 uM relative to control; method in brief: as §1

- Activity [1]: 71%
- Activity [2]: 104%
- Activity [3]: 86%
- Activity (Homo sapiens): 87%
- Activity [4]: 97%
- Activity [5]: 78%
- Activity [6]: 104%
- Activity [7]: 103%
- Activity [8]: 79%
- Activity [9]: 103%
- Activity [10]: 97%
- Activity [11]: 83%
- Activity [12]: 46%
- Activity [13]: 102%
SMILES: O=C(O)c1ccc(Nc2nc(-c3cccc([N+](=O)[O-])c3)cs2)cc1
